Assay results: PMC7388746 (Toxicon : official journal of the International Society on …, 2020)
Positions of bridges follow the written chain, without caps; N, C: chain ends. Residues, ends and D or L forms follow the SMILES beside them.

Assays:
[1] = target: T1, TRPV1 channels expressed in HEK293T cells (murine TRPV1, E571A, C-terminal eYFP) (Mus musculus, UniProt Q704Y3, E571A); assay: Inside-out patch-clamp of TRPV1, intracellular perfusion; assay type: cell-based
[2] = test system: TRPV1; details: animal studies, ref Kaszas et al., 2012, Lebovitz et al.; cited from earlier work
[3] = test system: TRPV1; details: cited from earlier work
[4] = target: T1, TRPV1 channels expressed in HEK293T cells (murine TRPV1, E571A, C-terminal eYFP); assay: Patch-clamp activation of TRPV1, extracellular perfusion; assay type: cell-based
[5] = target: T1, TRPV1 channels expressed in HEK293T cells (murine TRPV1, E571A, C-terminal eYFP); assay: Single-channel recording of TRPV1; assay type: cell-based; details: outside-out; 300 μM RhTx2, on first perfusion
[6] = test system: TRPV3; assay: Whole-cell patch-clamp of TRPV3; assay type: cell-based; details: n = 4
Outline: (§1)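 Channels transiently expressed in HEK293T cells (DMEM, 10% FBS, 37 °C, 5% CO2; Lipofectamine 3000) and recorded 24–48 h after transfection. Whole-cell, ~4 MΩ pipettes, 60% series-resistance compensation. Bath and pipette: 130 mM NaCl, 10 mM glucose, 0.2 mM EDTA, 3 mM HEPES pH 7.2. Sampled 10 kHz, filtered 2.9 kHz, 22 °C, rapid gravity perfusion. Mean ± SEM.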

[7] = target: T1, TRPV1 channels expressed in HEK293T cells (murine TRPV1, E571A, C-terminal eYFP); assay: TRPV1 desensitization on prolonged application and recovery; assay type: cell-based; details: RhTx2 300 μM vs RhTx 10 μM
[8] = test system: TRPV2; assay: Whole-cell patch-clamp of TRPV2; assay type: cell-based; details: n = 4
Outline: as §1

T1 sequence (Q704Y3 whole entry E571A, the tested form may be a part): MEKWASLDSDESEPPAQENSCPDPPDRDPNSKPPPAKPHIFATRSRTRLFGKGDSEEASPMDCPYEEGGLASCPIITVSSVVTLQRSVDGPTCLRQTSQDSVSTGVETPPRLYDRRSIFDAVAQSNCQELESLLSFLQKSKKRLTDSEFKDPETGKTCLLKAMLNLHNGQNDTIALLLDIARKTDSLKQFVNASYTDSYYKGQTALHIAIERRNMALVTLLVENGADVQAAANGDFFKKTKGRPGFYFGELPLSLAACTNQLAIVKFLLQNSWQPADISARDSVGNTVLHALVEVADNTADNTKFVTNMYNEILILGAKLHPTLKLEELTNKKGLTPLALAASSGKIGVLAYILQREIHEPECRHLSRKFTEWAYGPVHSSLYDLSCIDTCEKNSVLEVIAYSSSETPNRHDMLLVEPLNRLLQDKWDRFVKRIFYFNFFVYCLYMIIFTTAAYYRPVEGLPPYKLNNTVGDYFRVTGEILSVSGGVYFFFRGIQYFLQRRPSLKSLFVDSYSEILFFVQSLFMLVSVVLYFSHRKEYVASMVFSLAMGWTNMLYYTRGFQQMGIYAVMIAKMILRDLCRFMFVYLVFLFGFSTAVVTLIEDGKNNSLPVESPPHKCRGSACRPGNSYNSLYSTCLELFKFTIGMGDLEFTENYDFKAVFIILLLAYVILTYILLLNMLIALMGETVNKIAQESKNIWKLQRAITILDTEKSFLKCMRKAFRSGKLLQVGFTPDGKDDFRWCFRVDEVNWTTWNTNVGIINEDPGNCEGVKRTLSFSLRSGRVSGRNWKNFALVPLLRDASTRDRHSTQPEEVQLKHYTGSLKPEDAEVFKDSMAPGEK

SMILES: COc1cc(CNC(=O)CCCC/C=C/C(C)C)ccc1O [capsaicin]
- TRPV1 activation by intracellular application (in words) [1]: robustly activated

SMILES: CCOC(=O)C1=C(c2ccccc2)NC(C)=C(C(=O)SCCOC)C1CC (stereo not drawn) [MRS1477]
- analgesic effect and side effects, literature (in words) [2]: analgesic effects without side effects such as hyperthermia
- TRPV1 allosteric modulation, literature (in words) ([3]; ref Kaszas et al., 2012, Lebovitz et al.): positively and allosterically modulate the ligand activation of TRPV1

SMILES: Oc1cc2c(cc1O)CN(C(=S)NCCc1ccc(Cl)cc1)CCC2 [capsazepine]
- block of RhTx2 activation of TRPV1 (in words) [4]: cannot be blocked
- mode of inhibition vs capsaicin, literature (in words) ([3]; ref Cao et al., 2013, Yang et al., 2015): competitive inhibitor

SMILES: CC[C@H](C)[C@H](NC(=O)[C@@H]1CSSC[C@@H]2NC(=O)[C@H]([C@@H](C)O)NC(=O)[C@H](C(C)C)NC(=O)CNC(=O)[C@H](CC(N)=O)NC(=O)[C@@H](NC(=O)[C@@H]3CCCN3C(=O)[C@H](CC(N)=O)NC(=O)[C@H](CC(N)=O)NC(=O)[C@@H](N)CC(C)C)CSSC[C@H](NC(=O)[C@H](CCCNC(=N)N)NC(=O)[C@H](Cc3ccc(O)cc3)NC(=O)CNC(=O)[C@H](CO)NC(=O)[C@@H]3CCCN3C2=O)C(=O)N[C@@H](CO)C(=O)N[C@@H]([C@@H](C)CC)C(=O)N[C@@H](C(C)C)C(=O)N[C@@H](CC(=O)O)C(=O)N[C@@H](CCCCN)C(=O)N[C@@H](CCC(N)=O)C(=O)N1)C(=O)N[C@@H](CCCCN)C(=O)N[C@@H](CCCCN)C(=O)N[C@@H](CCC(=O)O)C(=O)O [RhTx] (H-LNNPCNGVTCPSGYRCSIVDKQCIKKE-OH; disulfide 5-16, 10-23; N-terminus and C-terminus assumed)
- mechanism of TRPV1 desensitization, literature (in words) ([3]; ref Yang et al., 2015, Luo et al., 2019): mechanistically similar to the heat desensitization
- TRPV1 activation, literature (in words) ([3]; ref Yang et al., 2015): strongly activates TRPV1
- binding site on TRPV1, literature (in words) ([3]; ref Yang et al., 2015): binds to the outer pore region above the pore helix

SMILES: CC[C@H](C)[C@H](NC(=O)[C@@H]1CSSC[C@@H]2NC(=O)[C@H]([C@@H](C)O)NC(=O)[C@H](C(C)C)NC(=O)CNC(=O)[C@H](CC(N)=O)NC(=O)[C@@H](NC(=O)[C@@H]3CCCN3C(=O)[C@H](CC(N)=O)NC(=O)[C@H](CC(N)=O)NC(=O)[C@H](CC(C)C)NC(=O)[C@H](Cc3ccc(O)cc3)NC(=O)[C@H](CCCCN)NC(=O)[C@H](CO)NC(=O)[C@@H](N)CC(N)=O)CSSC[C@H](NC(=O)[C@H](CCCNC(=N)N)NC(=O)[C@H](Cc3ccc(O)cc3)NC(=O)CNC(=O)[C@H](CO)NC(=O)[C@@H]3CCCN3C2=O)C(=O)N[C@@H](CO)C(=O)N[C@@H]([C@@H](C)CC)C(=O)N[C@@H](C(C)C)C(=O)N[C@@H](CC(=O)O)C(=O)N[C@@H](CCCCN)C(=O)N[C@@H](CCC(N)=O)C(=O)N1)C(=O)N[C@@H](CCCCN)C(=O)N[C@@H](CCCCN)C(=O)N[C@@H](CCC(=O)O)C(=O)O [RhTx2] (H-NSKYLNNPCNGVTCPSGYRCSIVDKQCIKKE-OH; disulfide 9-20, 14-27; N-terminus and C-terminus assumed)
- initial single-channel opening (in words) [5]: strong channel opening
- current activation in TRPV3 compared with TRPV1 (in words) [6]: much smaller
- change in EC50, RhTx2 vs RhTx (fold) ([4]; EC50 of RhTx2 relative to RhTx, apparent binding affinity much lower): ~100 fold
- selectivity (in words) ([4]; TRPV1 vs TRPV2 and TRPV3, whole-cell, n = 4 per channel): selective for TRPV1 channel
- TRPV1 activation (in words) ([4]; perfused from extracellular side, whole-cell recording, HEK293T): robustly activated TRPV1
- steady state open probability in the desensitized state (in words) [7]: significantly lower than that of RhTx
- current activation in TRPV2 compared with TRPV1 (in words) [8]: much smaller
